# Legend:
# [1] = In vitro plasma protein binding in dog at 5 ug/ml by ultrafiltration method; assay type: ADME, cell-free, Canis lupus familiaris; conditions: read-out: PPB (converted)
# In short: (§1)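 [14C]M-III in saline was added to rat or dog plasma at final 0.5, 5 and 50 µg/ml. Plasma was ultrafiltered by centrifugation at 1500g and 37°C for 10 min, and 14C was measured in plasma and filtrate. Mean ± S.D., n = 3.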
# [2] = AUC infinity in Crj:CD(SD)IGS rat at 0.5 mg/kg, iv administered as bolus dose by HPLC-based liquid scintillation counting analysis; assay type: ADME, organism-based; set-up: time infinity, dose 0.5 mg/kg, route intravenous; conditions: plasma
# In short: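 Male Crj:CD(SD)IGS rats (285–324 g, 8 weeks) were given [14C]M-III in saline (0.5 mg/ml) as an IV bolus of 0.5 mg–2.6 MBq/kg. Tail-vein blood was sampled from 5 min to 24 h to give heparinized plasma. After acetonitrile deproteinization, samples went through HPLC with fraction collection and scintillation counting. AUCinf = AUClast + Clast/kel, with terminal kel from linear regression; n = 3.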
# [3] = Terminal half life in Crj:CD(SD)IGS rat at 0.5 mg/kg, iv administered as bolus dose by HPLC-based liquid scintillation counting analysis; assay type: ADME, organism-based; set-up: dose 0.5 mg/kg, route intravenous; conditions: in vivo, read-out: beta t1/2 (converted)
# In short: (§2)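 [14C]M-III in saline given as a single iv bolus at 0.5 mg/kg to male rats (tail-vein blood, 5 min–24 h) or male beagle dogs (cephalic-vein blood, 5 min–168 h). Heparinized plasma counted for radioactivity; M-III quantified by HPLC with fraction collection and liquid scintillation counting. C5 min read directly; terminal t1/2 by linear regression, kel = ln2/t1/2, Vd = dose/back-extrapolated C0, CLtot = dose/AUCinf. Mean ± S.D., n = 3.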
# [4] = Total body clearance in Crj:CD(SD)IGS rat at 0.125 mg/hr, iv administered as continuous infusion by HPLC based liquid scintillation counting analysis in presence of 16 mg/hr/kg probenecid; assay type: ADME, organism-based; conditions: in vivo, with probenecid 16 mg/hr/kg
# In short: (§3)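 Rats received a continuous iv infusion of [14C]M-III at 0.125 mg/rat/h, with probenecid co-infused at 16, 31 or 62 mg/h/kg or vehicle alone, for 5 h. Arterial plasma was sampled during infusion. CLtot = infusion rate / steady-state plasma M-III (120–180 min). Unbound fraction was measured by ultrafiltration of 5-h plasma (10,000 MWCO, 1500g, 37°C, 10 min). CLint = CLtot / unbound ratio.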
# [5] = Drug excretion in Beagle dog feces assessed as excretion ratio of [14C] at 0.5 mg/kg, iv administered as bolus dose measured from 0 to 168 hrs by HPLC-based liquid scintillation counting analysis; assay type: ADME, organism-based, Canis lupus familiaris; set-up: dose 0.5 mg/kg, route intravenous; conditions: in vivo
# In short: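 Male rats in metabolic cages with urine/feces separator, or beagle dogs, after a 0.5 mg/kg iv bolus of [14C]M-III in saline. Radioactivity in urine and feces collected 0–24 h (rats) or 0–168 h (dogs) was counted and expressed as percent of dose. Mean ± S.D., n = 3.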
# [6] = In vitro plasma protein binding in dog at 50 ug/ml by ultrafiltration method; assay type: ADME, cell-free, Canis lupus familiaris; conditions: read-out: PPB (converted); in short: as §1
# [7] = In vitro plasma protein binding in rat at 50 ug/ml by ultrafiltration method; assay type: ADME, cell-free; conditions: read-out: PPB (converted); in short: as §1
# [8] = Total body clearance in Crj:CD(SD)IGS rat at 0.125 mg/hr, iv administered as continuous infusion by HPLC based liquid scintillation counting analysis in presence of 62 mg/hr/kg probenecid; assay type: ADME, organism-based; conditions: in vivo, with probenecid 62 mg/hr/kg; in short: as §3
# Rattus norvegicus = experiment: Intrinsic total body clearance in Crj:CD(SD)IGS rat at 0.125 mg/hr, iv administered as continuous infusion by HPLC based liquid scintillation counting analysis in presence of 16 mg/hr/kg probenecid; assay type: ADME, organism-based; conditions: in vivo; in short: as §3
# [9] = In vitro plasma protein binding in rat at 0.5 ug/ml by ultrafiltration method; assay type: ADME, cell-free; conditions: read-out: PPB (converted); in short: as §1
# Plasma = experiment: Plasma concentration in Beagle dog at 0.5 mg/kg, iv administered as bolus dose by HPLC based liquid scintillation counting analysis; assay type: ADME, organism-based, Canis lupus familiaris; set-up: dose 0.5 mg/kg, route intravenous; conditions: in vivo
# [10] = AUC infinity in Beagle dog at 0.5 mg/kg, iv administered as bolus dose by HPLC-based liquid scintillation counting analysis; assay type: ADME, organism-based, Canis lupus familiaris; set-up: time infinity, dose 0.5 mg/kg, route intravenous; conditions: plasma
# In short: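 Male beagles (7.4–10.0 kg) got a single IV injection of [14C]M-III in saline (2.5 mg/ml), 0.5 mg–1.0 MBq/kg. Cephalic-vein blood was taken from 5 min to 168 h and spun for heparinized plasma. Plasma was deproteinized with acetonitrile, run on reverse-phase HPLC and collected as 1-min fractions counted by LSC. AUCinf = AUClast + Clast/kel; n = 3.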
# [11] = Plasma concentration in Crj:CD(SD)IGS rat at 0.125 mg/hr, iv administered as continuous infusion measured after 3 hrs by HPLC based liquid scintillation counting analysis in presence of probenecid; assay type: ADME, organism-based; conditions: with probenecid (dose not stated)
# In short: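 Rats were continuously infused iv with [14C]M-III at 0.125 mg/rat/h, plus probenecid (4.7, 9.4, 18.6 mg/rat/h) or vehicle. Femoral-artery blood was taken at 0.5, 1, 2, 3 and 4 h, with terminal aortic blood at 5 h. Plasma radioactivity was measured, with probenecid quantified by HPLC-UV at 240 nm against spiked-plasma calibration from 0.1 to 100 µg/ml.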
# [12] = Elimination rate constant in Beagle dog at 0.5 mg/kg, iv administered as bolus dose by HPLC-based liquid scintillation counting analysis; assay type: ADME, organism-based, Canis lupus familiaris; set-up: dose 0.5 mg/kg, route intravenous; conditions: in vivo; in short: as §2
# [13] = Ratio of drug level in kidney medulla to plasma in Beagle dog at 0.5 mg/kg, iv administered as bolus dose by HPLC-based liquid scintillation counting analysis; assay type: ADME, organism-based, Canis lupus familiaris; set-up: dose 0.5 mg/kg, route intravenous
# In short: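 Rats received [14C]M-III in saline by continuous jugular-vein infusion for 4 h (0.5 mg/rat/h per methods; 0.25 mg/h in legend), then aortic blood and kidneys were collected. Dogs received a 0.5 mg/kg iv bolus, with blood and kidneys (cortex and medulla separated) collected at 24 h. 14C was measured in tissue homogenates and plasma as a tissue/plasma ratio. Rat n = 3, dog n = 2.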
# [14] = Total body clearance in Crj:CD(SD)IGS rat at 0.5 mg/kg, iv administered as bolus dose by HPLC-based liquid scintillation counting analysis; assay type: ADME, organism-based; set-up: dose 0.5 mg/kg, route intravenous; conditions: in vivo; in short: as §2
# [15] = Total body clearance in Crj:CD(SD)IGS rat at 0.125 mg/hr, iv administered as continuous infusion by HPLC based liquid scintillation counting analysis in presence of 31 mg/hr/kg probenecid; assay type: ADME, organism-based; conditions: in vivo, with probenecid 31 mg/hr/kg; in short: as §3
# [16] = Apparent volume of distribution in Beagle dog at 0.5 mg/kg, iv administered as bolus dose by HPLC-based liquid scintillation counting analysis; assay type: ADME, organism-based, Canis lupus familiaris; set-up: dose 0.5 mg/kg, route intravenous; conditions: in vivo, read-out: Vd(app); in short: as §2
# [17] = In vivo plasma protein binding in Crj:CD(SD)IGS rat at 0.125 mg/hr, iv administered as continuous infusion by ultrafiltration method in presence of 62 mg/hr/kg probenecid; assay type: ADME, organism-based; conditions: with probenecid 62 mg/hr/kg, read-out: PPB (converted); in short: as §3
# [18] = Unbound fraction in Crj:CD(SD)IGS rat plasma at 0.125 mg/hr, iv administered as continuous infusion by ultrafiltration method in presence of 31 mg/hr/kg probenecid; assay type: ADME, organism-based; conditions: with probenecid 31 mg/hr/kg; in short: as §3
smiles,measurement,setting,value
N[14c]1[14cH][14cH][14c](OS(=O)(=O)O)[14cH][14c]1Cl,fraction unbound at 5 ug/ml,[1],0.087
same,AUC(0-inf),[2],0.802 µg·h/mL
same,half-life,[3],4.1 h
same,clearance,[4],4.45 mL/min/kg
same,Drug excretion,[5],7.7%
same,fraction unbound at 50 ug/ml,[6],0.154
same,fraction unbound at 50 ug/ml,[7],0.102
same,clearance,[8],1.83 mL/min/kg
same,CL,Rattus norvegicus,53.83 mL/min/kg
same,fraction unbound at 0.5 ug/ml,[9],0.075
same,Cp,Plasma,2500 ng/mL
same,AUC(0-inf),[10],596 µg·h/mL
same,concentration at 3 h,[11],3600 ng/mL
same,k el,[12],1.68e-06 s⁻¹
same,Kp,[13],0.2
same,clearance,[14],10.5 mL/min/kg
same,clearance,[15],2.35 mL/min/kg
same,Vd,[16],0.0989 L/kg
same,fraction unbound,[17],0.184
same,fraction unbound,[18],0.197
